Screens from PubChem.
Only some compounds are listed: those with a hit (about 3.3% of all), similar ones and a draw of the others.
ABCB1 block: blocks JC-1 efflux by human ABCB1 transporter | CCRF-Adr cells, flow cytometry | inhibition, % at 6.6 µM | 190,000 compounds, 0.067% hits; in the data active means inhibition above about 40%;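 further: 0% = vehicle and 100% = reference inhibitor; higher value means more JC-1 retained so stronger ABCB1 efflux block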
Target sequence (P08183 whole entry, looked up): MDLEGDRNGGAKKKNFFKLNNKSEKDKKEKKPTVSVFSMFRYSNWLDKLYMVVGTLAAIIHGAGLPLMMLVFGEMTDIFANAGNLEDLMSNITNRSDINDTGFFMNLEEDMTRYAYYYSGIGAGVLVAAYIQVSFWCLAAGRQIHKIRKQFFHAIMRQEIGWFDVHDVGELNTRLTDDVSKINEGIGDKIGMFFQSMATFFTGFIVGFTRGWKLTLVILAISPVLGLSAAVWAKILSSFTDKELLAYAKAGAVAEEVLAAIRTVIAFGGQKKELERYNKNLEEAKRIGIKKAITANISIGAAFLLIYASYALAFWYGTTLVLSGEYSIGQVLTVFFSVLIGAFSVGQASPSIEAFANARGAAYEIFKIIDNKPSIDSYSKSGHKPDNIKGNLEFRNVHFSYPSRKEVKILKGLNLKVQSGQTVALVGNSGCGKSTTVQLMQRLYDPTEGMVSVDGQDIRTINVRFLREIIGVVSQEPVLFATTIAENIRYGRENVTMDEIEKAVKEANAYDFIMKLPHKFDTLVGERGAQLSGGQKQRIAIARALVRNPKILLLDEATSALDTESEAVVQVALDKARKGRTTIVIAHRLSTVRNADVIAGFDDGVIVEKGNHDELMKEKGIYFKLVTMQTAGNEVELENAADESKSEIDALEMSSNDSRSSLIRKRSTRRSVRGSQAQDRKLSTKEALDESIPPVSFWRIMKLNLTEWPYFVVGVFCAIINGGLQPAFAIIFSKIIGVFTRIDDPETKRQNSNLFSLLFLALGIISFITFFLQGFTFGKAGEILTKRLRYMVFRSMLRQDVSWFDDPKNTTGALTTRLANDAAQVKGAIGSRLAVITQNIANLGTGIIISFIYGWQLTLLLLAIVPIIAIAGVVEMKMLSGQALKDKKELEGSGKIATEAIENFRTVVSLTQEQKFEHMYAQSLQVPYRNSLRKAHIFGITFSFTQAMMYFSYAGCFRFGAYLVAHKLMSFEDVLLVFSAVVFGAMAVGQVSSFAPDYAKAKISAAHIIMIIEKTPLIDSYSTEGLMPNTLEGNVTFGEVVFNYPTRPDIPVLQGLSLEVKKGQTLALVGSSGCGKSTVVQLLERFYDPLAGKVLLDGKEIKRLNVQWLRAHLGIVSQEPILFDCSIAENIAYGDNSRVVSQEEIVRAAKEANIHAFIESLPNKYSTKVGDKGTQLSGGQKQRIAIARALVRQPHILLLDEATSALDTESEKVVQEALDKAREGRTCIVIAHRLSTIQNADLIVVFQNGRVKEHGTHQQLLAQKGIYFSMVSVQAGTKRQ
ROMK primary: modulators of human ROMK potassium channel | 130,000 compounds, 2% hits | Tet-inducible ROMK, thallium flux fluorescence; actives lie on both sides | P48048 | B-score at 10 µM;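 active means signal ratio slope over the read window, or its plate-corrected B-score, at least 3 SD from the plate mean, either direction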;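 further: B-score of the F/F0 ratio slope over 7 to 12 s after thallium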
ABCG2 block: inhibitors of human ABCG2 transporter, ABCB1 counter-screen; IgMXP3 cells, JC-1 efflux, flow cytometry; inhibition, % at 6.6 µM; 190,000 compounds, 0.1% hits;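 active means inhibition above 80%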;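 further: 0% = DMSO and 100% = nicardipine control wells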
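Measure – % inhibition of efflux relative to nicardipine and DMSO · Test system – ABCG2 IgMXP3 and barcoded ABCB1 CCRF-Adr cell mix · Control set – nicardipine as high control, DMSO as low control · Compound – one concentration, 6.6 µM final · Signal – flow cytometry of retained JC-1 fluorescence · Timing – 10 min exposure at 25 °C with rotation, no wash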
PMI act hi M6P: activators of human phosphomannose isomerase at near-saturating mannose 6-phosphate; P34949; coupled PMI enzyme assay, resazurin fluorescence, 20 min; stronger effect = higher value; 1 = untreated enzyme, 0 = substrate-free blank; activation factor at 20 µM; 190,000 compounds, 0.34% hits; AID 1216;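 active means activation factor of 2 or more at 20 µM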
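Test system: Human PMI in coupled enzyme assay | Input: 15 ng/mL PMI | Medium: HEPES-buffered pH 7.4 with magnesium and detergent | Compound: One concentration, 20 µM, in 1% DMSO | Incubation: Enzyme reaction with compound 20 min at room temperature | Detection: Diaphorase-driven resazurin-to-resorufin fluorescence, excitation 544, emission 590 nm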
Cl transport mod: KCC2 (human) Cl- transport modulation | B-score of Tl+ flux slope (higher = more flux/activation; lower = inhibition) at 10 µM | KCC2 cells, thallium flux FluoZin-2 fluorescence | AID 1456 | Q9H2X9 | 190,000 compounds, 2.2% hits;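 active means thallium flux slope and its plate-corrected score both differing from the plate sample mean at a set confidence after two filtering rounds, in either direction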;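 further: slope of fluorescence scaled to starting intensity during 10 to 20 s after thallium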
PMI activator: increases human mannose-6-phosphate isomerase activity; P34949; purified human PMI, coupled resazurin fluorescence, 20 min; stronger effect = higher value; 1 = vehicle control, 0 substrate-free wells; activation factor at 20 µM; 190,000 compounds, 0.005% hits; AID 1214;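 active means activation factor of 2 or more at 20 µM, relative to plate controls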
ROMK retest: confirmation of human ROMK potassium channel modulators; shares compounds with ROMK primary; ROMK thallium flux, fluorescence ratio; stronger effect = lower value; normalized thallium flux (F/F0 slope) at 10 µM; 3,000 compounds, 54% hits; AID 1917;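 active means Flux at 10 µM at least 3 SD below or above vehicle control mean in one or both replicates; inconclusive means no clear call, values can overlap the other calls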
* = called active by the depositor.

What do the screens show for `CC1C/C(=C/c2ccco2)C(=O)/C(=C/c2ccco2)C1` (configuration not stated)?
ABCB1 block: 2.8; ROMK primary: -1.24; ABCG2 block: -7.0; PMI act hi M6P: 1.3; Cl transport mod: -0.984; PMI activator: 1.2

What do the screens show for `COc1cc(/C=N/NC(=O)c2sc3nc(C)cc(C)c3c2N)ccc1O`?
ROMK primary: 0.225; Cl transport mod: 0.352

What do the screens show for `CCN(CC)c1ccc(NC(=O)CN2CCN(S(=O)(=O)c3cc(Cl)ccc3OC)CC2)cc1`?
ABCB1 block: 1.1; ROMK primary: -1.93; ABCG2 block: 1.9; PMI act hi M6P: 1; Cl transport mod: -0.54; PMI activator: 1

How did COc1cccc(NC(=O)c2cc([N+](=O)[O-])ccc2NCc2cccnc2)c1 do in these assays?
ABCB1 block: 11.1; ROMK primary: -6.66*; ABCG2 block: 17.2; PMI act hi M6P: 1.1; Cl transport mod: -2.24; PMI activator: 1; ROMK retest: 0.0297*

Results for O=C(O)/C(=C\c1ccccc1OC(F)F)Sc1nnc(-c2ccc(F)cc2)o1 ?
ABCB1 block: 0.1; ROMK primary: -3.01*; ABCG2 block: 2.6; PMI act hi M6P: 0.8; Cl transport mod: -3.06; PMI activator: 0.8; ROMK retest: 0.0564*

Results for Cc1nc2ccc(NC(=O)c3ccc(S(=O)(=O)N4CCOCC4)cc3)cc2s1 ?
ABCB1 block: -1.0; ROMK primary: 3.19*; ABCG2 block: 5.7; PMI act hi M6P: 1; PMI activator: 1; ROMK retest: 0.0774

How did CC(C)Cn1c(N)c(C(=O)COC(=O)c2ccc(F)cc2)c(=O)n(C)c1=O do in these assays?
ABCB1 block: -0.1; ROMK primary: 0.28; ABCG2 block: 2.0; PMI act hi M6P: 0.9; Cl transport mod: -0.69; PMI activator: 1

What do the screens show for `C=CCNc1sc(C(=O)c2ccccc2)c(N)c1C#N`?
ABCB1 block: -0.1; ABCG2 block: 0.2; PMI act hi M6P: 1; Cl transport mod: -0.0226; PMI activator: 1.1

Results for COc1ccc(C(=O)N2CCN(c3ccc([N+](=O)[O-])c(NCCc4ccc(OC)c(OC)c4)c3)CC2)cc1 ?
ABCB1 block: 24.3; ABCG2 block: 14.7; PMI act hi M6P: 0.9; Cl transport mod: -0.0287; PMI activator: 0.9; ROMK retest: 0.06*

How did Cc1ccc(N=Nc2[nH]c3ccccc3c2O)cc1 do in these assays?
ABCB1 block: 0.6; ROMK primary: -4.82*; ABCG2 block: 9.1; PMI act hi M6P: 1.8; Cl transport mod: -1.18; PMI activator: 1.2; ROMK retest: 0.0562*

Results for COCCCNC(=O)[C@H](CSCc1ccccc1)N1Cc2ccccc2C1=O ?
Cl transport mod: -2.17

Results for Cc1ccc(-c2csc(/C(C#N)=C(\O)CCl)n2)cc1 ?
ABCB1 block: -1.0; ROMK primary: -3.32*; ABCG2 block: -2.0; PMI act hi M6P: 1.7; Cl transport mod: -2.89; PMI activator: 1.5; ROMK retest: inconclusive

How did COc1ccccc1Cn1c(CCCO)nc2ccccc21 do in these assays?
ABCB1 block: 0.1; ROMK primary: -3.75*; ABCG2 block: 0.1; PMI act hi M6P: 1; PMI activator: 1; ROMK retest: inconclusive

Results for C/C(Cn1nnc2ccccc21)=N\NC(=O)c1ccc(Br)cc1 ?
ABCB1 block: -0.1; ROMK primary: -0.196; ABCG2 block: -0.2; PMI act hi M6P: 1.1; Cl transport mod: 0.00367; PMI activator: 1.1

How did COC(=O)c1ccc(OC(=O)c2ccc(OC)c(OC)c2)c(OC)c1 do in these assays?
ABCB1 block: 0.7; ROMK primary: -3.89*; ABCG2 block: 1.5; PMI act hi M6P: 1; Cl transport mod: -0.0935; PMI activator: 1; ROMK retest: 0.0796

How did COC(=O)/C(=C/c1cn(C)c2ccccc12)[N+](=O)[O-] do in these assays?
ABCB1 block: -0.8; ABCG2 block: -2.4; PMI act hi M6P: 0.9; Cl transport mod: -0.762; PMI activator: 0.9; ROMK retest: 0.0416*

Results for CCCn1c(=N)n(CC(O)COc2ccc(C)cc2)c2ccccc21 (configuration not stated) ?
Cl transport mod: -0.681

How did O=C(NC(=S)NCC1CCCO1)c1ccco1 (configuration not stated) do in these assays?
ABCB1 block: 0.2; ROMK primary: -0.343; ABCG2 block: -0.1; PMI act hi M6P: 1.1; Cl transport mod: 1.77; PMI activator: 1.1

How did O=C(/C=C/c1cc[n+](CC(=O)c2ccc3cccc4c3c2CC4)cc1)c1ccc2cccc3c2c1CC3 do in these assays?
ROMK primary: 0.556; Cl transport mod: -0.218

Results for CCOC(=O)c1csc(NC(=O)c2cc(=O)c3ccccc3o2)n1 ?
ABCB1 block: -0.2; ROMK primary: 0.795; ABCG2 block: 0.1; PMI act hi M6P: 1.1; Cl transport mod: 0.0122; PMI activator: 1.1

How did CCN1C(=O)C2C(C1=O)N1C(c3cccs3)C3C(=O)N(CC)C(=O)C3N1C2c1cccs1 (configuration not stated) do in these assays?
ABCB1 block: 0.1; ABCG2 block: 0.3; PMI act hi M6P: 1.1; Cl transport mod: 0.0577; PMI activator: 1

Results for O=C(O)c1cc(N2N=C(C(F)(F)F)/C(=C/C=C/c3ccco3)C2=O)ccc1Cl ?
ABCB1 block: -1.2; ROMK primary: -5.27*; ABCG2 block: -6.1; PMI act hi M6P: 2.2*; Cl transport mod: -1.38; PMI activator: 1.5; ROMK retest: 0.049*

Results for CC(=O)Nc1ccc(S(=O)(=O)NCCCN2CCN(Cc3ccccc3)CC2)cc1Cl ?
ROMK primary: -12.7*; Cl transport mod: -0.986; ROMK retest: 0.0731

What do the screens show for `CCOc1ccc(C(C)=O)cc1CSC(=N)N`?
ABCB1 block: 0.3; ROMK primary: -0.486; ABCG2 block: 4.4; PMI act hi M6P: 1; Cl transport mod: -0.537; PMI activator: 0.9
